ChEMBL document CHEMBL1157285, “Antimalarial compounds from Grewia bilamellata” (J Nat Prod, 2006)

Assays:
[1] = Cytotoxicity against human KB cells by SRB assay; format: cell-based; conditions: read-out: ED50 (the source's name)
Procedure, shortened: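 Human oral epidermoid carcinoma KB cells stained with sulforhodamine B; ED50 from nonlinear regression of percent survival against compound concentration. ED50 of 50 µM or above taken as noncytotoxic; extract values in µg/mL.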

Plasmodium falciparum [2] = test: Antimalarial activity against Plasmodium falciparum D6 by [3H]hypoxanthine uptake; format: functional, organism-based
Procedure, shortened: (§1)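 Cultured P. falciparum clones tested, parasite-specific [3H]hypoxanthine incorporation measured; zero-drug wells set as 100% incorporation. IC50 (50% inhibition of incorporation) fitted by nonlinear regression; pure compounds with IC50 < 10 µg/mL counted as active. Extract values expressed in µg/mL.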

[3] = Selectivity index, ratio of ED50 for human KB cells to IC50 for Plasmodium falciparum D6; format: functional
Procedure, shortened: (§2)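 Selectivity index computed as ED50 in KB cells (SRB survival assay) divided by IC50 against the P. falciparum clone from [3H]hypoxanthine incorporation, both fitted by nonlinear regression.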

Plasmodium falciparum [4] = test: Antimalarial activity against Plasmodium falciparum W2 by [3H]hypoxanthine uptake; format: functional, organism-based; procedure, shortened: as §1
[5] = Selectivity index, ratio of ED50 for human KB cells to IC50 for Plasmodium falciparum W2; format: functional; procedure, shortened: as §2

| Compound | IC50 (Plasmodium falciparum [2]) | IC50 (Plasmodium falciparum [4]) | CC50 [1] | Selectivity Index [3] | Selectivity Index [5] |
| --- | --- | --- | --- | --- | --- |
| COC1=CC(=O)C=C(OC)C1(O)CC(C)=O | 42.2 µM | 23 µM | 169 µM | 4 | 7.3 |
| CC(C)(O)[C@@H]1CC[C@]2(C)CC[C@]3(C)[C@H](CC[C@@H]4[C@@]5(C)CC[C@@H](O)C(C)(C)[C@@H]5CC[C@]43C)[C@@H]12 | 19.8 µM | 19.1 µM | > 90 µM | >4.5 | >4.7 |
| CCN(CC)CCCC(C)Nc1ccnc2cc(Cl)ccc12 (stereo unspecified) [CHLOROQUINE] | – | – | 30.8 µM | – | – |
| COc1cc([C@@H]2Oc3cc4ccc(=O)oc4cc3O[C@H]2CO)cc(O)c1O [GREWIN] | 11.2 µM | 5.5 µM | > 108 µM | >9.6 | >19.7 |

Further lines, with some results ahead:

| IC50 (Plasmodium falciparum [2]) | IC50 (Plasmodium falciparum [4]) | Compound | CC50 [1] | Selectivity Index [3] | Selectivity Index [5] |
| --- | --- | --- | --- | --- | --- |
| 21.1 µM | 8.6 µM | CC1(C)CC[C@]2(C(=O)O)CC[C@]3(C)C(=CC[C@@H]4[C@@]5(C)C[C@@H](O)[C@H](O)C(C)(C)[C@@H]5CC[C@]43C)[C@@H]2C1 [MASLINIC ACID] | 51.5 µM | 2.4 | 5.9 |
| 21.2 µM | 18.4 µM | COc1cc([C@@H]2Oc3cc(/C=C/CO)cc(OC)c3O[C@H]2CO)cc(OC)c1O [NITIDANIN] | > 99 µM | >4.6 | >5.4 |
